High-throughput results (PubChem)
Cneo AK release: causes C. neoformans cell lysis; AID 651654; lysis activity, % at 15 µM; adenylate kinase release luminescence, 4 h; normalised: neutral wells 0, clomiphene wells 100; 360,000 tested, 0.2% active;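 active = mean lysis activity across replicates of at least 80%, whatever share of replicates individually reach that level; inactive = mean lysis activity below 80%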
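Material: C. neoformans cells | Amount: Yeast cell density of 5 × 10^6 cells/mL | Medium: Fresh YPD growth medium | Dosing: Single dose | Times: Static 4 h at 37 °C with compound, 1 h detection | Detection: AK luminescence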
Wnt act: Wnt/beta-catenin pathway activation; 300,000 tested, 1.2% active; AID 743398; activation, % at 9.35 µM; Wnt/beta-catenin reporter cell assay, activator, plate reader; in the data active = activation above about 30%, passing the limit was not always enough; inconclusive = no clear call, values can overlap the other calls;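 also: 0% = neutral control wells and 100% = positive control wells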
HIV Env fusion: blocks HIV Env-driven cell-cell fusion; HeLa-JRFL Env/CEM21 cell fusion, luciferase; inhibition, % at 12.3 µM; 360,000 tested, 1.1% active;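 active = mean replicate inhibition score of at least 50 and every replicate individually at or above 50; inconclusive = only one of the two criteria met; inactive = mean below 50 and not all replicates reaching 50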;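 also: 0% = plate neutral controls and 100% = maraviroc near 300 nM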
esBAF inh: blocks esBAF chromatin remodeling in mouse ES cells. Bmi1-luciferase knock-in reporter, 24 h; 100% = twice the neutral-well signal. reporter increase, % at 12.5 µM. 350,000 tested, 2% active. AID 602393; in the data active = activation above about 40%; inconclusive = no clear call, values can overlap the other calls;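 also: 0% = median of the plate's neutral control wells and 100% = double that signal; a rise in the Bmi1 reporter signal indicates esBAF inhibition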
ERAP1 inh: ERAP1 (human) enzyme inhibition; inhibition, % at 10.7 µM; 340,000 tested, 0.15% active; Q9NZ08; recombinant ERAP1, Leu-AMC fluorescence, 60 min;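 active = mean replicate inhibition of at least 30%, or all replicates individually reaching that 30% level; inactive = mean below 30% and not every replicate reaching it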;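 also: 0% = neutral control wells and 100% = L-leucinethiol positive control wells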
Target sequence (Q9NZ08 whole entry, looked up): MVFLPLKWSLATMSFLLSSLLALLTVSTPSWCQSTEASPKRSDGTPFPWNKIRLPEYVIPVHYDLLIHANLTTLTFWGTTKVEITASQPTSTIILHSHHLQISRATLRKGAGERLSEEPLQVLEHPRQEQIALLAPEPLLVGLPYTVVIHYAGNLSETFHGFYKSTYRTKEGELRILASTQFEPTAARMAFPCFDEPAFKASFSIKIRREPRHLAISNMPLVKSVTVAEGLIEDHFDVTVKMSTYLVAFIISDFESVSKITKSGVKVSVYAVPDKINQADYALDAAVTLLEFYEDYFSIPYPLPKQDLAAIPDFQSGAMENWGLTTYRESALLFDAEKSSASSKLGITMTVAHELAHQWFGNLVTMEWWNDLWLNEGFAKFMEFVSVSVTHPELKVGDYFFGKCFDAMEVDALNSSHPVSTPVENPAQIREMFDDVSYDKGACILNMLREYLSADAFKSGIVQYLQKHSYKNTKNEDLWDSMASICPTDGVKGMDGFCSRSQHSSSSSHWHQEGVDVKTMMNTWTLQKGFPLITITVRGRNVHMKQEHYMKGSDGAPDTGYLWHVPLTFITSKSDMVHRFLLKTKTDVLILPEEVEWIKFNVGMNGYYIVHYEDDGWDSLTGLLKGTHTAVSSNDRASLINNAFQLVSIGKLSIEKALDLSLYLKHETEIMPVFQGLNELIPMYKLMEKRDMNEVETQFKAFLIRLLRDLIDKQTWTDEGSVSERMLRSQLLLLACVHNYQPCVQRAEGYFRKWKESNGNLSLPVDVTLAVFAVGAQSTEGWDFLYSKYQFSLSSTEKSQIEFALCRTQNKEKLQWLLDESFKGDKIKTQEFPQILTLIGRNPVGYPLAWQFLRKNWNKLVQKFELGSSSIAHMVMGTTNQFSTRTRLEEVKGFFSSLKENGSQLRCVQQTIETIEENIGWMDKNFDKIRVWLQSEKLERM
MITF TRPM1 HTS: increases MITF-driven TRPM1 promoter luciferase signal. SK-MEL-5 TRPM1-promoter luciferase, 24 h; % of positive control, neutral wells = 0. activation, % at 12.5 µM. 300,000 tested, 0.75% active. AID 588334;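 active = mean activation of at least 80% with every replicate also reaching 80%; inconclusive = mean reaches 80% but some replicate falls short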;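 also: 0% = neutral control wells and 100% = parthenolide positive control wells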
Active calls of the source: *; i = inactive; ? = inconclusive; nt = no result shown; [ ] = dose if it differs, or a comment. Shown are actives, neighbours in structure and some others; about 3.5% of the full set was active somewhere.

SMILES	Cneo AK release	Wnt act	HIV Env fusion	esBAF inh	ERAP1 inh	MITF TRPM1 HTS
COc1cccc(C2=CC(=O)C[C@H](c3ccc4c(c3)OCO4)C2)c1OC	-1	nt	nt	43*	nt	57
COCC(=O)Nc1ccc2c(c1)[C@@H]1C[C@H](CC(=O)N3CCN(C)CC3)O[C@H](CO)[C@@H]1O2	0	nt	6[16.7 µM]	-3	nt	nt
COc1ccc(-c2ccc3n(c2=O)C[C@H]2[C@H](CO)[C@@H](C(=O)N(C)C)N(CC4CC4)[C@@H]32)cc1	11	nt	nt	1	-5	nt
C[C@H](CO)N1C[C@H](C)[C@@H](CN(C)C(=O)Nc2ccc(F)cc2)Oc2ccc(NC(=O)CCCCCC(=O)Nc3ccccc3N)cc2C1=O	nt	nt	nt	nt	1	nt
CCOC(=O)c1cc(NC(=O)c2cnccn2)cc(C(=O)OCC)c1	-1	nt	nt	-14	nt	0
CCCCCc1ccc(OCCCC[n+]2ccc(C)cc2)c(CCCCC)c1	nt	-5	55*	nt	11	-100
C[C@H]1CN([C@@H](C)CO)C(=O)c2cc(NC(=O)C3CCCCC3)ccc2O[C@@H]1CN(C)C(=O)Nc1ccc(F)cc1	3	nt	21[16.7 µM]	-2	-1	nt
CCOc1ccc(C(=O)/C=C/c2ccc(OC)c(OC)c2)cc1	nt	-2	6	nt	4	5
CN1c2ccc(-c3ccc(F)cc3)cc2[C@@H]2[C@@H](CCN2S(=O)(=O)c2cccc(F)c2)[C@H]1CO	-1	nt	nt	-3	0	nt
CCC(=O)N(C)C[C@@H]1Oc2cc(C#CCC(C)C)ccc2S(=O)(=O)N([C@H](C)CO)C[C@@H]1C	4	nt	23[16.7 µM]	-5	-2	nt
COc1ccc(C(=O)Nc2cccc(-c3ccc(N4CCOCC4)nn3)c2)cc1OC	-3	26	-24	19	-1	96*
Clc1cc(Br)ccc1OCCN1CCOCC1	-4	-1	2	nt	3	-2
CCC(=O)NCCc1nc(-c2ccccc2)no1	-1	0	60*	-2	-5	20
Cc1sc(NC(=O)c2ccco2)c(CN2CCCCC2)c1C	4	6	-12	4	nt	nt
O=C(Nc1ccc2c(c1)OCO2)N[C@H]1CC[C@@H](CCNC(=O)C2CCC2)O[C@H]1CO	-7	nt	0[16.7 µM]	4	0	nt
Cc1ccc(NC(=O)c2ccc3snnc3c2)cc1C	2	21	-109	?	1	64
COC(=O)c1ccc(COC(=O)c2ccc(C)c(S(=O)(=O)N3CCCCC3)c2)cc1	2	9	-15	43*	3	96*
Cc1ccc(O)c(N=CC2=C(O)c3ccccc3C2=O)c1	-1	117*	-85	78*	nt	37
CC(C)NC(=O)N(C)C[C@@H]1Oc2ccc(NC(=O)C3CC3)cc2CC(=O)N([C@H](C)CO)C[C@H]1C	nt	nt	62*[16.7 µM]	0	nt	nt
C(=N\Nc1nc2ccccc2[nH]1)/c1ccncc1	nt	6	7	nt	-15	14
C[C@@H]1CCCCO[C@@H](CN(C)CC2CC2)[C@H](C)CN([C@H](C)CO)C(=O)c2cc(NC(=O)CCCN(C)C)ccc2O1	nt	nt	nt	nt	-4	nt
Cc1ccc(C(=O)N=c2sccn2C)cc1S(=O)(=O)N1CCOCC1	1	9	nt	63*	10	99*
COc1ccc(N2CCn3c2nc2c3c(=O)n(CCCc3ccccc3)c(=O)n2C)c(OC)c1	nt	-12	73*	-12	4	nt
C[C@H]1CCCCO[C@H](CN(C)Cc2ccc(C(F)(F)F)cc2)[C@@H](C)CN([C@@H](C)CO)C(=O)c2cc(NC(=O)CCCN(C)C)ccc2O1	4	nt	0[16.7 µM]	-7	-1	nt
CC(=O)Nc1cc2nn(-c3ccccc3)nc2cc1Cl	-1	55*	-143	nt	nt	30
SMILES	Cneo AK release	Wnt act	HIV Env fusion	esBAF inh	ERAP1 inh	MITF TRPM1 HTS
CC(=O)N(C)C[C@H]1Oc2cc(-c3ccccc3)ccc2S(=O)(=O)N([C@@H](C)CO)C[C@@H]1C	2	nt	13[16.7 µM]	8	0	nt
C[C@H](CO)N1C[C@H](C)[C@@H](CN(C)Cc2ccc(Cl)c(Cl)c2)Oc2c(NS(=O)(=O)c3ccc(Cl)cc3)cccc2C1=O	-1	nt	?	2	1	nt
CC(=O)NC(CSC(CC(=O)c1ccco1)c1ccc(C)cc1)C(=O)O (stereo unspecified)	nt	9	8	43*	-6	39
O=C(N/N=C/c1ccccc1Cl)c1cccc(F)c1	-2	40*	-84	53*	nt	?
O=C(/C=C/c1ccccc1)Nc1cccc(C(=O)O)c1	nt	-4	78*	nt	-8	-98
CC(C)c1cc(C(=O)Nc2cccc(Cl)c2)no1	-2	nt	-440	31	nt	90*
N#C/C(=C\c1ccc[nH]1)C(=O)Nc1ccccc1[N+](=O)[O-]	-1	22	-266	63*	2	5
Cc1nn2c(-c3ccccc3)nnc2c2ccccc12	3	nt	i	52*	nt	nt
CCC(=O)N(C)C[C@H]1Oc2cc(C#Cc3ccccc3)ccc2S(=O)(=O)N([C@@H](C)CO)C[C@H]1C	2	nt	3[16.7 µM]	1	-3	nt
COC(=O)C(CC(=O)c1ccccc1)CC(=O)c1ccccc1	0	1	-14	53*	1	32
COC(=O)Cn1c(C)nc2c(sc3nc(C)cc(C)c32)c1=O	-2	nt	nt	?	nt	91*
CO[C@H]1CC[C@@H]2CCOc3ccc(C#N)cc3C(=O)N(C)C[C@@H](C)C(=O)N(C)C[C@@H]1O2	5	nt	5[16.7 µM]	-1	-4	nt
CSc1ccccc1OCc1cc(C(=O)NCc2cccc(C)n2)no1	-3	26	-71	78*	-1	96*
Cc1noc(C)c1NC(=O)Nc1cccc2c1O[C@@H](CN(C)S(=O)(=O)c1ccccc1)[C@H](C)CN([C@@H](C)CO)C2=O	nt	nt	3[16.7 µM]	-2	nt	nt
CCNc1ncnc2c1cnn2C1CCCO1 (stereo unspecified)	1	-1	74*	-1	1	11
O=C(Nc1cccc(F)c1)N1CC(=O)N2[C@@H](CO)[C@H](c3ccc(C#Cc4cccnc4)cc3)[C@@H]2C1	nt	nt	nt	nt	0	nt
COC(=O)CNC(c1ccccc1)c1cc(Br)ccc1NC(=O)OCc1ccccc1 (stereo unspecified)	2	nt	nt	14	nt	-7
CNC[C@@H]1OCCCC[C@H](C)Oc2ccc(N(C)C)cc2C(=O)N([C@@H](C)CO)C[C@@H]1C	nt	nt	3[16.7 µM]	-3	nt	nt
O=C(C[C@@H]1C=C[C@@H](NC(=O)C2CCOCC2)[C@H](CO)O1)Nc1ccc(-c2ccccc2)cc1	-10	nt	-2[16.7 µM]	2	-1	nt
Cc1csc(NC(=O)Cc2ccc(F)cc2)n1	-1	-1	-33	64*	-2	42
CN1CCN(C(=O)C[C@H]2CC[C@@H]3[C@H](COC[C@H](O)CN3C(=O)c3ccc(F)cc3)O2)CC1	0	nt	nt	-1	1	nt
C[C@@H]1CN([C@H](C)CO)C(=O)c2c(c3ccccc3n2C)-c2ccccc2CO[C@H]1CN(C)S(=O)(=O)c1ccc(Cl)cc1	107*	nt	nt	0	-1	nt
O=C1CN(Cc2ccccc2)C[C@H]2[C@H](c3ccc(-c4ccccc4F)cc3)[C@H](CO)N12	nt	nt	nt	nt	3	nt
O=C(Cc1ccc(Cl)cc1)Nc1ccc(NC(=O)c2cccs2)cc1	nt	-4	5	nt	5	15
Cc1ccc(-n2sc3ccccc3c2=O)cc1	nt	-2	25	nt	nt	25
Cc1noc(C)c1NC(=O)N(C)C[C@H]1OCc2cnnn2CCCC(=O)N([C@@H](C)CO)C[C@@H]1C	-1	nt	nt	-6	-1	nt
